Source: PMC6468299 (Nucleic Acids Research, 2019)
Like-named read-outs stand apart in the source and are kept apart here. Marks after values point to notes of the source that are not given here. One block for each molecule: values may come before it.

What was measured:
[1] = In vitro metabolism of 2′-F-monomers in human liver S9; type: in vitro ADME; settings: 10 μM, human liver S9 1 mg/ml, 37°C, 1 h
[2] = type: in vivo, Sprague Dawley rats; settings: single 30 mg/kg sc; for amount excreted in bile: rat bile collected over 168 h; for amount excreted in urine: rat urine collected over 168 h
Method in brief: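 Rats (3 male, 3 female) received a single subcutaneous 30 mg/kg dose of test GalNAc–siRNA. Liver, kidney, heart, plasma, urine and bile were sampled, with urine and bile collected over 168 h. Samples were ACN/water-precipitated, dried and dephosphorylated with calf intestinal alkaline phosphatase (pH 8.0, 37°C, 1 h). 2′-F-nucleosides were quantified by LC-MS/MS against matrix standards ([…]). Values are group means.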

HepG2 (liver) = assay: Cytotoxicity, sulforhodamine B assay, HepG2; type: cell-based, human; settings: day 11, four doses
Method in brief: (§1)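 Cells were grown 1 week in glucose- or galactose-containing medium, then seeded in 96-well plates. iCell cardiomyocytes were seeded on gelatin-coated plates and grown 5 days. Test compounds in 1:1 ethanol:water were added at each media change on days 0, 3, 7 and 10 (four doses), at up to 250 μM. Final ethanol was 2.5% at 250 μM and 1% otherwise. Total protein was read by sulforhodamine B on day 11. CC50 was fitted from triplicates.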

SkMC (muscle) = assay: Cytotoxicity, sulforhodamine B assay, SkMC; type: cell-based, human; settings: SkMC, day 11
Method in brief: as §1

Caki-1 (kidney) = assay: Cytotoxicity, sulforhodamine B assay, Caki-1; type: cell-based, human; settings: day 11
Method in brief: as §1

Molt-4 (blood) = assay: Cytotoxicity, sulforhodamine B assay, Molt-4; type: cell-based, human; settings: day 11
Method in brief: as §1

COLO 205 (intestine) = assay: Cytotoxicity, sulforhodamine B assay, COLO 205; type: cell-based, human; settings: day 11
Method in brief: as §1

SNB-78 (CNS) = assay: Cytotoxicity, sulforhodamine B assay, SNB-78; type: cell-based, human; settings: for CC50: day 11
Method in brief: as §1

[3] = Cytotoxicity, sulforhodamine B assay, HepG2; type: cell-based, human; settings: human, HepG2 cells (liver), day 11, four doses
Method in brief: as §1

[4] = Cytotoxicity, sulforhodamine B assay, SkMC; type: cell-based, human; settings: human, SkMC cells (muscle), CC50, SkMC, day 11
Method in brief: as §1

[5] = Cytotoxicity, sulforhodamine B assay, Caki-1; type: cell-based, human; settings: human, Caki-1 cells (kidney), day 11
Method in brief: as §1

[6] = Cytotoxicity, sulforhodamine B assay, Molt-4; type: cell-based, human; settings: human, Molt-4 cells (blood), day 11
Method in brief: as §1

[7] = Cytotoxicity, sulforhodamine B assay, COLO 205; type: cell-based, human; settings: human, COLO 205 cells (intestine), day 11
Method in brief: as §1

[8] = Cytotoxicity, sulforhodamine B assay, SNB-78; type: cell-based, human; settings: human, SNB-78 cells (CNS), day 11
Method in brief: as §1

[9] = Cytotoxicity, sulforhodamine B assay, iCell cardiomyocytes; type: cell-based; settings: human, iCell cardiomyocytes (heart)
Method in brief: as §1

[10] = tested on: mitochondrial DNA (MT-CO1); assay: Mitochondrial DNA quantification by qPCR; type: cell-based, human; settings: across all cell lines, at ≤4 μM, day 11
Method in brief: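 Cells were treated as in the 11-day, four-dose cytotoxicity protocol in glucose or galactose medium. DNA was then quantified by TaqMan qPCR, with nuclear DNA measured using a succinate dehydrogenase-specific probe.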

[11] = tested on: human cellular polymerases; settings: cited from earlier work

metabolic fate of 2′-F-nucleoside [1]: stable
amount excreted in bile ([2]; ALN-TTRSC02 (ESC)): <0.0004* μg
amount excreted in bile ([2]; revusiran (STC)): 0.042 µg
% dose excreted in bile ([2]; rat bile over 168 h, ALN-TTRSC02 (ESC)): <0.0003* % dose
Cmax ([2]; rat heart, ALN-TTRSC02 (ESC)): < 500 nM
Cmax ([2]; rat heart, revusiran (STC)): < 500 nM
Cmax ([2]; rat kidney, ALN-TTRSC02 (ESC)): < 500 nM
AUClast ([2]; rat kidney, revusiran (STC)): 150 µM·h
Cmax ([2]; rat kidney, revusiran (STC)): 2600 nM
t1/2 (elimination half-life) ([2]; rat kidney, revusiran (STC)): 46.9 h
tmax ([2]; rat kidney, revusiran (STC)): 16 h
AUClast ([2]; rat liver, ALN-TTRSC02 (ESC)): 138 µM·h
tmax ([2]; rat liver, ALN-TTRSC02 (ESC)): 48 h
Cmax ([2]; rat liver, monomer liberated from ALN-TTRSC02 (ESC)): 1700 nM
Cmax ([2]; rat liver, monomer liberated from revusiran (STC)): 10800 nM
AUClast ([2]; rat liver, revusiran (STC)): 722 µM·h
tmax ([2]; rat liver, revusiran (STC)): 36 h
Cmax ([2]; rat plasma, ALN-TTRSC02 (ESC)): < 30 nM
Cmax ([2]; rat plasma, revusiran (STC)): < 30 nM
amount excreted in urine ([2]; ALN-TTRSC02 (ESC)): <0.003* μg
amount excreted in urine ([2]; revusiran (STC)): 1.3 µg
% dose excreted in urine ([2]; rat urine over 168 h, ALN-TTRSC02 (ESC)): <0.002* % dose
Structure (SMILES): Nc1nc2c(ncn2[C@@H]2O[C@H](CO)[C@@H](O)[C@H]2F)c(=O)[nH]1 [2′-F-G, 2′-F-guanosine]
CC50 (HepG2 (liver); HepG2, Galactose media): 112 µM
CC50 (HepG2 (liver); HepG2, Glucose media): 115 µM
CC50 (SkMC (muscle); Galactose media): 110 µM
CC50 (SkMC (muscle); Glucose media): 127 µM
CC50 (Caki-1 (kidney); Caki-1, Galactose media): 30 µM
CC50 (Caki-1 (kidney); Caki-1, Glucose media): 32 µM
CC50 (Molt-4 (blood); Molt-4, Galactose media): 12 µM
CC50 (Molt-4 (blood); Molt-4, Glucose media): 15 µM
CC50 (COLO 205 (intestine); COLO 205, Galactose media): 22 µM
CC50 (COLO 205 (intestine); COLO 205, Glucose media): 19 µM
decrease of CC50 in galactose compared to glucose media (SNB-78 (CNS); SNB-78): 2–10 fold
CC50 (SNB-78 (CNS); SNB-78, Galactose media): 12 µM
CC50 (SNB-78 (CNS); SNB-78, Glucose media): 35 µM

reduction in mitochondrial DNA synthesis [10]: 70–80%
Structure (SMILES): Nc1ccn([C@H]2CC[C@@H](CO)O2)c(=O)n1 [ddC, 2′,3′-Dideoxycytidine]
CC50 at 11 days ([3]; CC50, HepG2, Galactose media): > 20 µM
CC50 at 11 days ([3]; CC50, HepG2, Glucose media): > 20 µM
CC50 at 11 days ([4]; Galactose media): > 20 µM
CC50 at 11 days ([4]; Glucose media): > 20 µM
CC50 at 11 days ([5]; CC50, Caki-1, Galactose media): > 20 µM
CC50 at 11 days ([5]; CC50, Caki-1, Glucose media): > 20 µM
CC50 at 11 days ([6]; CC50, Molt-4, Galactose media): > 20 µM
CC50 at 11 days ([6]; CC50, Molt-4, Glucose media): 8.7 µM
CC50 at 11 days ([7]; CC50, COLO 205, Galactose media): > 20 µM
CC50 at 11 days ([7]; CC50, COLO 205, Glucose media): > 20 µM
CC50 at 11 days ([8]; CC50, SNB-78, Galactose media): > 20 µM
CC50 at 11 days ([8]; CC50, SNB-78, Glucose media): > 20 µM
CC50 at 11 days [9]: > 250 µM

Structure (SMILES): C[C@@]1(F)[C@H](O)[C@@H](COP(=O)(O)OP(=O)(O)OP(=O)(O)O)O[C@H]1n1ccc(=O)[nH]c1=O [triphosphate form of Sofosbuvir]
IC50 [11]: > 200 µM
